Data taken from ChEMBL document CHEMBL5046221, “Identification of Pyrimidine-Based Lead Compounds for Understudied Kinases Implicated in Driving Neurodegeneration” (J Med Chem, 2022).

Columns and labels:
[1] = Effective permeability in PBS at 7.4 incubated for 5 hrs by PAMPA analysis; type: ADME; settings: pH 7.4, 5 h
In short: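 PAMPA: DMSO stocks were diluted in PBS pH 7.4 and placed in the donor compartment, with PBS pH 7.4 in the acceptor, for 5 h. Both compartments were quantified by CLND against a calibration curve, with background nitrogen correction. Effective permeability was calculated from donor and acceptor concentrations using measured rather than assumed solubility.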

[2] = molecular target: MAP/microtubule affinity-regulating kinase 3 (Homo sapiens, UniProt P27448); experiment: Displacement of tracer K9 from NLuc fused MARK3 (unknown origin) expressed in HEK293 cells by NanoBRET assay; type: cell-based
Sequence of MAP/microtubule affinity-regulating kinase 3 (P27448 whole entry, the tested form may be a part): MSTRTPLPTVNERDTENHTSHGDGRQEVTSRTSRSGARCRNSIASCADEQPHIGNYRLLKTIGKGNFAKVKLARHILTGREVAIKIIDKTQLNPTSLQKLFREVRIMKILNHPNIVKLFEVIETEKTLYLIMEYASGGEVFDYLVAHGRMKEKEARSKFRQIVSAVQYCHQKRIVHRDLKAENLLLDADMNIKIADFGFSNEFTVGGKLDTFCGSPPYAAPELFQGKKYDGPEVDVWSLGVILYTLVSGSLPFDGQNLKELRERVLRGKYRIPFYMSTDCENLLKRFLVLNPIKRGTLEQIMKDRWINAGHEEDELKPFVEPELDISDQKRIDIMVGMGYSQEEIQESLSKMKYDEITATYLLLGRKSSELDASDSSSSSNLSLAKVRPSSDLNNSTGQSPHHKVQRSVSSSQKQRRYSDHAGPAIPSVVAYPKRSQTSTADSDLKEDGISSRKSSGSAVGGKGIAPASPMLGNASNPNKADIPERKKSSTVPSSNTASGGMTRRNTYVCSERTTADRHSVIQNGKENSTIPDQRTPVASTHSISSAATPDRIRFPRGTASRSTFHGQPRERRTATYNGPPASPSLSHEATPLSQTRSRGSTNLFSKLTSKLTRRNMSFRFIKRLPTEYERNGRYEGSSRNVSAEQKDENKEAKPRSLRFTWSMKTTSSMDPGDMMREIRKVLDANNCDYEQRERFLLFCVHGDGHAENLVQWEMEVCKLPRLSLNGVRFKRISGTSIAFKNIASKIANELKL

[3] = molecular target: T1, MAP/microtubule affinity-regulating kinase 4 (Homo sapiens, UniProt Q96L34); experiment: Displacement of tracer K5 from NLuc fused MARK4 (unknown origin) expressed in HEK293 cells by NanoBRET assay; type: cell-based
T1 sequence (Q96L34 whole entry): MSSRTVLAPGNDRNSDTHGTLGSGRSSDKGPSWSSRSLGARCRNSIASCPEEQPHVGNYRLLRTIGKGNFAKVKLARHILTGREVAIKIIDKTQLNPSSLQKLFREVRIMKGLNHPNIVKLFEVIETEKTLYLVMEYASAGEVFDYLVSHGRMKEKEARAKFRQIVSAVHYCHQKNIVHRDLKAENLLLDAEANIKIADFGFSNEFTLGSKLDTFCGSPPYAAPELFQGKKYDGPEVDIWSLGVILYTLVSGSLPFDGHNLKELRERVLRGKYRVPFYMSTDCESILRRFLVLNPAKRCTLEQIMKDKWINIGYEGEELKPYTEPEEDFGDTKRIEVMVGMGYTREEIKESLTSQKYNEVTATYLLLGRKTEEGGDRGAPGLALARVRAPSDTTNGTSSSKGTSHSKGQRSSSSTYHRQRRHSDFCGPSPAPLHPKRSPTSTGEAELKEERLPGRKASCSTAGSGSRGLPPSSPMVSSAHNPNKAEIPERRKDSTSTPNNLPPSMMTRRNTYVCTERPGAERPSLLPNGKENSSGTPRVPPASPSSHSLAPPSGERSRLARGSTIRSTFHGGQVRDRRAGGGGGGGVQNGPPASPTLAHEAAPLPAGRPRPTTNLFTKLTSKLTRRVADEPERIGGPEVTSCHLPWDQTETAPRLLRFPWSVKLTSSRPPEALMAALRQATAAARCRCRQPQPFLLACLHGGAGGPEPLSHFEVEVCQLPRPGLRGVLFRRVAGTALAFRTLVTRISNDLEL

[4] = Kinetic solubility of compound in PBS at pH 7.4 incubated for 24 hrs by chemiluminscent nitrogen detection method; type: physicochemical; settings: buffer, pH 7.4, 24 h
In short: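 Filtrates were quantified by total chemiluminescent nitrogen determination against a calibration curve, with correction for background nitrogen from DMSO and medium.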

[5] = molecular target: T2, Serine/threonine-protein kinase TBK1 (Homo sapiens, UniProt Q9UHD2); experiment: Displacement of tracer K5 from NLuc fused TBK1 (unknown origin) expressed in HEK293 cells by NanoBRET assay; type: cell-based
T2 sequence (Q9UHD2 whole entry): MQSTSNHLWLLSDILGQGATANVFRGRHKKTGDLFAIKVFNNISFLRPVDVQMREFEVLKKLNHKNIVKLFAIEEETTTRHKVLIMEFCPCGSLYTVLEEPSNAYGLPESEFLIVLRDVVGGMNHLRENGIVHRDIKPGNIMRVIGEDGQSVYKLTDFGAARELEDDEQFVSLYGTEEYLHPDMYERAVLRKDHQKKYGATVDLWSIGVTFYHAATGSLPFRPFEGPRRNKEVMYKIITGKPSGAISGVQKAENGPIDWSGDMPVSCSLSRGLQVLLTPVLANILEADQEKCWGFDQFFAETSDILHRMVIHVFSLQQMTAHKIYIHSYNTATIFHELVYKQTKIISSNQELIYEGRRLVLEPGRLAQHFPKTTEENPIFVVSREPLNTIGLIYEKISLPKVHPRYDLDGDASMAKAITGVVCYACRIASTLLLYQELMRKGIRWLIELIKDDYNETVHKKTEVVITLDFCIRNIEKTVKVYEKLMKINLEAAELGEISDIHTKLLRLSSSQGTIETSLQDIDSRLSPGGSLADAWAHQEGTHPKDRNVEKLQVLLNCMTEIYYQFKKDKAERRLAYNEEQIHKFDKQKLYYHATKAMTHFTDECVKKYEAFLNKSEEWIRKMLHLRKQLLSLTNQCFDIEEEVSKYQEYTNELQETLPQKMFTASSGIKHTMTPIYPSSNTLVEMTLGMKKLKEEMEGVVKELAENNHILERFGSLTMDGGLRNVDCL
In short: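 HEK293 cells grown in DMEM with 10% FBS at 37 °C, 5% CO2. NanoBRET assay run in dose–response per manufacturer's protocol with tracer K-5 at 0.5 μM. SEM calculated for assays run more than once.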

[6] = molecular target: T3, Leucine-rich repeat serine/threonine-protein kinase 2 (Homo sapiens, UniProt Q5S007); experiment: Inhibition of recombinant human LRRK2 (970 to end residues) using RLGRDKYKTLRQIRQ as substrate incubated for 40 mins in presence of [gamma-33P-ATP] by radiometric scintillation assay
T3 sequence (Q5S007 whole entry): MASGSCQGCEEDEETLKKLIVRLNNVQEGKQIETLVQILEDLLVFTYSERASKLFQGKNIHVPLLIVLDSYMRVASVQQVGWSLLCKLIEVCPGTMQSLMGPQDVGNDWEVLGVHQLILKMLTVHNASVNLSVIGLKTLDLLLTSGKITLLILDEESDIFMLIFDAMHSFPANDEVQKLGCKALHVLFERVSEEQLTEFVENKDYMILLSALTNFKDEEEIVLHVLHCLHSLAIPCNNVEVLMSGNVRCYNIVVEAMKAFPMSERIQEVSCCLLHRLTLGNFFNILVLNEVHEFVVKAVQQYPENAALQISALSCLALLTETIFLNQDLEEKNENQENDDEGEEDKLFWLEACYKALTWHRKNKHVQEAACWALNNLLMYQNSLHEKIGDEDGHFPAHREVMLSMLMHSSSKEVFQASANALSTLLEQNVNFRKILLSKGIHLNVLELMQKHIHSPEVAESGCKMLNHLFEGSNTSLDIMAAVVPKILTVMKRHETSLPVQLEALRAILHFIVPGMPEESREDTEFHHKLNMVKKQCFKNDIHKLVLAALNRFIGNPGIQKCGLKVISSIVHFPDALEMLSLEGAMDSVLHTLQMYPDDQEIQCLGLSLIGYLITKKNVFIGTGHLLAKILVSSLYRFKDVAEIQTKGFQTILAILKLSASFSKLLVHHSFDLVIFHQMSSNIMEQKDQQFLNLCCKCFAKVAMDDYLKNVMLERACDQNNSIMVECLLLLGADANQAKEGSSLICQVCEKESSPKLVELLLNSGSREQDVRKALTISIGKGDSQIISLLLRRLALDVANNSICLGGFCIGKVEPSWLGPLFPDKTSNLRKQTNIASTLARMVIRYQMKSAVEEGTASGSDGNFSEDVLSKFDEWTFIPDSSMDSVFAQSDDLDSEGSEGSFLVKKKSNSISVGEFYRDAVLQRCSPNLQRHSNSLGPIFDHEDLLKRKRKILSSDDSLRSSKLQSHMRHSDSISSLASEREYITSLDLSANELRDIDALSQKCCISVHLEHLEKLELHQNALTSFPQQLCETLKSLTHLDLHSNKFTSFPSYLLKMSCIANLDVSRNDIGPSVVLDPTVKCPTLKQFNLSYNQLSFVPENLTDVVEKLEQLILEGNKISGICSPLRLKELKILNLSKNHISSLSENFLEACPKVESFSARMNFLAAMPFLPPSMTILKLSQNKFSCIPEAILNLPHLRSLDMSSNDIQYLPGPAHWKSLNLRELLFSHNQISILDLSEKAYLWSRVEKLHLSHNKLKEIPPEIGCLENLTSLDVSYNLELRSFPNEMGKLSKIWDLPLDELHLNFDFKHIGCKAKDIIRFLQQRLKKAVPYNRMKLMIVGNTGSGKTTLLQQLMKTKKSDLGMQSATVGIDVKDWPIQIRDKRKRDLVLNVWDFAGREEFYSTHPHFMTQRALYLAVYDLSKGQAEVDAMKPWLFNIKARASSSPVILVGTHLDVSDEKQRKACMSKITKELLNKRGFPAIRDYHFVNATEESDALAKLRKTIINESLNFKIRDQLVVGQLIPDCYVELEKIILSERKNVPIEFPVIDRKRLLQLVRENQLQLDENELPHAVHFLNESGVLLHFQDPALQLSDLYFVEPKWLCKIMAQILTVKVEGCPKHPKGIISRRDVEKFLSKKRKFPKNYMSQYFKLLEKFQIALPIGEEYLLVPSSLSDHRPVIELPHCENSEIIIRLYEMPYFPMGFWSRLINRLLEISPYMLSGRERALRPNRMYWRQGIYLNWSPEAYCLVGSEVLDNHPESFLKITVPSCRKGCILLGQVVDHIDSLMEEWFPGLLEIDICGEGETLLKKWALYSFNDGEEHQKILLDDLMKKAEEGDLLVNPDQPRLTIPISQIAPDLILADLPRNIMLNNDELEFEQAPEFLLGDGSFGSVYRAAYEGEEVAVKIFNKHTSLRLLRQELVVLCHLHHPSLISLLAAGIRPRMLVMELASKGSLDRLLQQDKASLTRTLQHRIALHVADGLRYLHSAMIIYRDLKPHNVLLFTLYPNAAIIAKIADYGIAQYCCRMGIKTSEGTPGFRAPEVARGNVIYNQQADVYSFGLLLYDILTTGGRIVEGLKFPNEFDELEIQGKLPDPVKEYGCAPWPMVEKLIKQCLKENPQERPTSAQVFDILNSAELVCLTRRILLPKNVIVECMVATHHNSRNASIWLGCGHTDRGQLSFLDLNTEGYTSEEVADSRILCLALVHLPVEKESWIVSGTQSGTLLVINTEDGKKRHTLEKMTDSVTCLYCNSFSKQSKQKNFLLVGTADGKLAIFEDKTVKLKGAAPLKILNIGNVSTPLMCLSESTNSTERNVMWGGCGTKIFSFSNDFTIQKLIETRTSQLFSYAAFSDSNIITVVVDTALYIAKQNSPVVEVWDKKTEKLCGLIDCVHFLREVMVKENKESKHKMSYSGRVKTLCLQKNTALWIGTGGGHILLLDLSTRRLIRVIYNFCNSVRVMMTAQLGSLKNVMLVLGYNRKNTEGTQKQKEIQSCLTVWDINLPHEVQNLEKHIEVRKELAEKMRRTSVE
In short: (§1)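 Eurofins radiometric kinase assay run at ATP equal to Km for each kinase. 9-point dose–response in duplicate gives the IC50.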

[7] = molecular target: Serine/threonine-protein kinase NIM1 (Homo sapiens, UniProt Q8IY84); experiment: Inhibition of full length recombinant human NIM1 using KKKVSRSGLYRSPSMPENLNRPR as substrate incubated for 40 mins in presence of [gamma-33P-ATP] by radiometric scintillation assay
Sequence of Serine/threonine-protein kinase NIM1 (Q8IY84 whole entry): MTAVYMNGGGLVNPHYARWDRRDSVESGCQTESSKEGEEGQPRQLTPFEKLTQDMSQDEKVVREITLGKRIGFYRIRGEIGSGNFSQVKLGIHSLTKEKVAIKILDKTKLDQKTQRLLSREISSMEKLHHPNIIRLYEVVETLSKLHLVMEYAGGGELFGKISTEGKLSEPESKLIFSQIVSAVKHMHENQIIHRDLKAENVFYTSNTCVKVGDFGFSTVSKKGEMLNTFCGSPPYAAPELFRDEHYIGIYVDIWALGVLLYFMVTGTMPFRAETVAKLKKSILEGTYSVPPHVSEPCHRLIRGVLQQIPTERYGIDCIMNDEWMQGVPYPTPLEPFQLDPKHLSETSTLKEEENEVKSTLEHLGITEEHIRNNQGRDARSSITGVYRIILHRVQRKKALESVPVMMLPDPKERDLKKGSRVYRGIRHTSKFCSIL
In short: (§2)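 Eurofins radiometric enzymatic assay with ATP at Km for each kinase. IC50 was derived from a 9-point dose–response curve run in duplicate.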

[8] = molecular target: Myosin light chain kinase 2, skeletal/cardiac muscle (Homo sapiens, UniProt Q9H1R3); experiment: Inhibition of full length recombinant human MYLK2 using KKLNRTLSFAEPG as substrate incubated for 40 mins in presence of [gamma-33P-ATP] by radiometric scintillation assay; in short: as §2
[9] = molecular target: T4, Serine/threonine-protein kinase 17B (Homo sapiens) (UniProt O94768); experiment: Inhibition of full length recombinant human DRAK2 using KKRPQRRYSNVF as substrate at 1 uM incubated for 120 mins in presence of [gamma-33P-ATP] by radiometric scintillation assay relative to control
T4 sequence (whole entry): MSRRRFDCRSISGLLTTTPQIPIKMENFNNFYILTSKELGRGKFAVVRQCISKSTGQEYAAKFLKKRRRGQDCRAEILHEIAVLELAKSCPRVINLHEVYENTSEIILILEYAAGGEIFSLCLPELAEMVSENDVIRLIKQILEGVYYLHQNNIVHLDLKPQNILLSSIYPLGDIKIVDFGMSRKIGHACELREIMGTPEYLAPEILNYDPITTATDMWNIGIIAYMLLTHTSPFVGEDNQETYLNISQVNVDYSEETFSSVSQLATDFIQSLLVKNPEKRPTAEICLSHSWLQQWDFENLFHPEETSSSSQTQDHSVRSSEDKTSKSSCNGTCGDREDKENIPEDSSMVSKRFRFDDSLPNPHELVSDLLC
In short: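 Eurofins radiometric kinase assay with ATP at Km for each kinase. Compound was tested at a single 1 μM concentration in duplicate, and the result is reported as percent of control.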

[10] = molecular target: T5, Serine/threonine-protein kinase 17A (Homo sapiens, UniProt Q9UEE5); experiment: Displacement of tracer K9 from NLuc fused DRAK1 (unknown origin) expressed in HEK293 cells by NanoBRET assay; type: cell-based
T5 sequence (Q9UEE5 whole entry): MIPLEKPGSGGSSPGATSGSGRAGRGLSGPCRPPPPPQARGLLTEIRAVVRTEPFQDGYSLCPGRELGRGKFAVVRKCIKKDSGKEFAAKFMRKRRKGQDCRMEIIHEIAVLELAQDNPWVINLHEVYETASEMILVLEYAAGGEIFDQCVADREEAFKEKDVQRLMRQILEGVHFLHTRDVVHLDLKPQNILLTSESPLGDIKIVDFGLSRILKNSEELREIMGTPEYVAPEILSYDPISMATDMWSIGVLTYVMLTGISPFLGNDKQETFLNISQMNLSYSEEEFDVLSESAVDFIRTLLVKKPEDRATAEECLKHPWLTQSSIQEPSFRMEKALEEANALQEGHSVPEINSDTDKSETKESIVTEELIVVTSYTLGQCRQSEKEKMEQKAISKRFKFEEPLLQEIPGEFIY

[11] = molecular target: T3, Leucine-rich repeat serine/threonine-protein kinase 2; experiment: Inhibition of NanoLuc-fused LRRK2 (unknown origin) expressed in HEK293 cells incubated for 2 hrs by NanoBRET assay; type: cell-based
In short: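 Cellular target engagement by NanoBRET in dose–response, done in singlicate by Carna Biosciences following the manufacturer's protocol. Compounds tested at concentrations up to 10 μM.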

[12] = molecular target: MAP kinase-interacting serine/threonine-protein kinase 2 (Homo sapiens, UniProt Q9HBH9); experiment: Inhibition of full length recombinant human MKNK2 using myelin basic protein as substrate incubated for 40 mins in presence of [gamma-33P-ATP] by radiometric scintillation assay; in short: as §1
Sequence of MAP kinase-interacting serine/threonine-protein kinase 2 (Q9HBH9 whole entry): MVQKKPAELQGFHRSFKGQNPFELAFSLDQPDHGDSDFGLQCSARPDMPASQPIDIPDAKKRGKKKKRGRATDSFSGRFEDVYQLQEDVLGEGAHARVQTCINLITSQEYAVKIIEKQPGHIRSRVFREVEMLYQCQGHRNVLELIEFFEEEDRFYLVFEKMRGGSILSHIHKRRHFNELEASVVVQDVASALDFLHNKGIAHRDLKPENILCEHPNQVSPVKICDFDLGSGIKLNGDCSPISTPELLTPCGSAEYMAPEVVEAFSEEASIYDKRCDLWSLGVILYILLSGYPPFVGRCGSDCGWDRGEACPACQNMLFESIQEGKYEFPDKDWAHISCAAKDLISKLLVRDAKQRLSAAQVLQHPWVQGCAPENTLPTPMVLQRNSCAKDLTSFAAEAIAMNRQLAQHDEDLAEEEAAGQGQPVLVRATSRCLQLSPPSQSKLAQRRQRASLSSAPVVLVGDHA

[13] = molecular target: Serine/threonine-protein kinase 32B (Homo sapiens, UniProt Q9NY57); experiment: Inhibition of full length recombinant human YANK2 using casein as substrate incubated for 120 mins in presence of [gamma-33P-ATP] by radiometric scintillation assay; in short: as §2
Sequence of Serine/threonine-protein kinase 32B (Q9NY57 whole entry): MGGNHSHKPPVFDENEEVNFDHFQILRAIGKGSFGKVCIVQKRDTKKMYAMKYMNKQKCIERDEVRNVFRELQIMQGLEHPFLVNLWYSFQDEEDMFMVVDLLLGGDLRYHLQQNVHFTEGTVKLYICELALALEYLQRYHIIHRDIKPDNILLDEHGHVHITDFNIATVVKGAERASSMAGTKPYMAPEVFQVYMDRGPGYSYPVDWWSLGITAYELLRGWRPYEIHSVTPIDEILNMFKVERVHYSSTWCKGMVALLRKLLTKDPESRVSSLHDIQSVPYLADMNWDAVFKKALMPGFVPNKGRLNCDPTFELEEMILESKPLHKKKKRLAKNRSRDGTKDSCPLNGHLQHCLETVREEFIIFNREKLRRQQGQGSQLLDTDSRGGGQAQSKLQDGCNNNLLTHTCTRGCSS

SMILES | Peff [1] | IC50 [2] [µM] | IC50 [3] [µM] | Kinetic_solubility [4] [µM] | IC50 [5] [µM] | IC50 [6] [µM] | IC50 [7] [µM] | IC50 [8] [µM] | % control [9] [%] | IC50 [10] [µM] | IC50 [11] [µM] | IC50 [12] [µM] | IC50 [13] [µM]
Cc1nn(CC(F)(F)F)cc1Nc1ncc(C2CC2)c(NCCc2c[nH]cn2)n1 | 3.89 10^-7 cm/s | > 10 | > 10 | 171 | > 10 | 0.089 | 4.4 | 1.12 | 59 | > 10 | > 10 | – | –
Cc1nn(CC(F)(F)F)cc1Nc1nccc(NCCCNC(=O)C2CCC2)n1 | 2.39 10^-6 cm/s | > 10 | > 10 | 174.6 | > 10 | – | – | – | 60 | > 10 | – | 2.87 | > 10
